From ChEMBL document CHEMBL4373644, “Fungal natural alkaloid schizocommunin activates the aryl hydrocarbon receptor pathway” (Medchemcomm, 2019) come the findings set out here.

The target in data set [1] is T1, Aryl hydrocarbon receptor (Homo sapiens, UniProt P35869).
T1 sequence (P35869 whole entry): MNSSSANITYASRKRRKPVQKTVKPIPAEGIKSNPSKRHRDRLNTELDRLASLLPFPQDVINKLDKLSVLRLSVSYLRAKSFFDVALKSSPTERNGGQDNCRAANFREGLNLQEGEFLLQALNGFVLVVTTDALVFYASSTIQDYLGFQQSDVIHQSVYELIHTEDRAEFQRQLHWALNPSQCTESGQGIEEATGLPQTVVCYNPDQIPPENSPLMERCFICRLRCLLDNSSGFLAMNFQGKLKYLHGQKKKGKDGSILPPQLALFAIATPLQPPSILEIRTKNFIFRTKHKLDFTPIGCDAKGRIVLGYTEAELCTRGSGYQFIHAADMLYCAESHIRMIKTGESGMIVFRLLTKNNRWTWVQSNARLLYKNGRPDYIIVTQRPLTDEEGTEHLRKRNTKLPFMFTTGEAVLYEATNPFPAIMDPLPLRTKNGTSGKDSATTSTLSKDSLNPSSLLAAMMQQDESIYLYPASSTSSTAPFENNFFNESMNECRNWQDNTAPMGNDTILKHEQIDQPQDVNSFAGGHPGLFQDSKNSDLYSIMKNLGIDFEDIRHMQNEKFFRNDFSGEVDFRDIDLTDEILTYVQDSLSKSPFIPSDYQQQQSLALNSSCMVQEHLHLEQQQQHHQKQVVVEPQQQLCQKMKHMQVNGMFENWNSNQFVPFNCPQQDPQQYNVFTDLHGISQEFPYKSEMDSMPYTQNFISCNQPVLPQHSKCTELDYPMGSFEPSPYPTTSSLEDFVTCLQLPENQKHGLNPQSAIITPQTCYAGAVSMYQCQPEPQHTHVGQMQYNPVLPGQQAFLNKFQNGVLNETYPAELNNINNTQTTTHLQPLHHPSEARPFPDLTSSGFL
In words: Agonist activity at AhR in human HuH7 cells after 24 hrs by renilla luciferase reporter gene assay. In kind it is cell-based. The procedure, abridged:
(§1)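 Huh7 cells seeded 20 000 per well, next day co-transfected with XRE-driven firefly luciferase (pGL4.43 luc2P/XRE) and Renilla plasmids by lipofection. A day later treated 24 h at 0.1, 0.5, 5 or 10 μM, 1% final DMSO, then lysed. Luciferase read in technical triplicate; signal normalised to Renilla and to DMSO vehicle.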

Data set [2] concerns the target T1, Aryl hydrocarbon receptor. The data set is described as follows: Agonist activity at AhR in human A549 cells assessed as increase in UGT1A expression at 10 uM after 24 hrs by RT-qPCR analysis. In kind it is ADME, cell-based. The note with it: a549, 24 h. The procedure, abridged: (§2)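 A549 lung carcinoma cells grown at 37 °C in DMEM with 10% FBS, seeded 2.75 × 10^5 per well one day ahead. Treated 24 h with 10 μM or 0.5 μM compound in 0.1% final DMSO; mock was DMSO only. RNA then analysed by RT-qPCR, normalised to 18S rRNA, 2–ΔΔCt fold change vs mock; n = 3; two-tailed unpaired t-test, p < 0.05.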
On the technique in general: Real-time PCR tracks product formation cycle by cycle.

Data set [3] concerns the target T1, Aryl hydrocarbon receptor. In words: Agonist activity at AhR in human HuH7 cells assessed as increase in CYP1B1 expression at 10 uM after 24 hrs by RT-qPCR analysis. In kind it is ADME, cell-based. The method, boiled down:
(§3)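 Huh7 hepatoma cells in DMEM with 10% FBS at 37 °C, seeded 2.75 × 10^5 per well the day before. Exposed 24 h to 10 μM or 0.5 μM compound, 0.1% final DMSO, against DMSO-only mock. RT-qPCR with 18S rRNA normalisation; fold change by 2–ΔΔCt relative to mock; n = 5; unpaired two-tailed t-test, p < 0.05.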

The test system of data set [4] is Huh-7. The data set is described as follows: Cytotoxicity against human HuH7 cells assessed as reduction in metabolic activity after 24 hrs by MTT assay. In kind it is ADME, cell-based. To be noted: Huh-7, 24 h. The procedure, abridged:
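Huh7 cells seeded 10 000 per well, next day given serial dilutions of 0.012–200 μM (2% final DMSO) for 24 h. After a PBS wash, cells incubated 3 h with MTT at 2.5 mg mL–1; crystals dissolved in DMSO, absorbance read at 562 nm and normalised to mock; EC50 from dose–response curve.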

The target in data set [5] is T1, Aryl hydrocarbon receptor. The data set is described as follows: Agonist activity at AhR in human A549 cells assessed as increase in ALDH3A1 expression at 10 uM after 24 hrs by q-RT-PCR analysis. In kind it is cell-based. To be noted: a549, 24 h. The procedure, abridged:
as §2

The target of data set [6] is T1, Aryl hydrocarbon receptor. In words: Agonist activity at AhR in human HuH7 cells assessed as effect on GSTA1 expression at 10 uM after 24 hrs by qRT-PCR analysis. Type of data set: cell-based. The procedure, abridged: as §3
Data set [7] addresses T2, CYP1A1 (via AhR) (Homo sapiens, UniProt P35869).
T2 sequence (P35869 whole entry): T1 sequence (P35869 whole entry)
The data set is described as follows: Agonist activity at AhR in human HuH7 cells assessed as increase in CYP1A1 expression at 10 uM after 24 hrs by microarray analysis relative to control. To be noted: read-out: FC. Type of data set: ADME, cell-based. The method, boiled down:
(§4)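 Transcriptome screen in Huh7 cells seeded 2.75 × 10^5 per well and treated 24 h with 10 μM or 0.5 μM compound (0.1% final DMSO) or DMSO mock. RNA isolated by column kit and profiled on microarray; expression given as fold change versus mock.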

The target in data set [8] is T3, AhR (aryl hydrocarbon receptor) (Homo sapiens, UniProt P35869).
T3 sequence (P35869 whole entry): T1 sequence (P35869 whole entry)
In words: Agonist activity at AhR in human HuH7 cells at 10 uM after 24 hrs by renilla luciferase reporter gene assay relative to control. Type of data set: cell-based. The note with it: read-out: FC. The procedure, abridged: as §1

Data set [9] deals with T4, CYP1B1 (via AhR) (Homo sapiens, UniProt P35869).
T4 sequence (P35869 whole entry): T1 sequence (P35869 whole entry)
In words: Agonist activity at AhR in human HuH7 cells assessed as increase in CYP1B1 expression at 10 uM after 24 hrs by microarray analysis relative to control. To be noted: read-out: FC. Type of data set: ADME, cell-based. The method, boiled down:
as §4

Data set [10] addresses T1, Aryl hydrocarbon receptor. In words: Agonist activity at AhR in human HuH7 cells assessed as increase in UGT1A expression at 10 uM after 24 hrs by RT-qPCR analysis. Type of data set: ADME, cell-based. The method, boiled down: as §3
Data set [11] has as its target T1, Aryl hydrocarbon receptor. In words: Agonist activity at AhR in human HuH7 cells assessed as reduction in ALDH3A1 expression at 10 uM after 24 hrs by q-RT-PCR analysis relative to control. In kind it is cell-based. The procedure, abridged:
as §3

Data set [12] deals with Huh-7. In words: Effect on XAP2 expression in human HuH7 cells at 0.5 uM after 24 hrs by qRT-PCR analysis. In kind it is ADME, cell-based. To be noted: huh-7, 24 h. The procedure, abridged: as §3
Data set [13] deals with T1, Aryl hydrocarbon receptor. In words: Agonist activity at AhR in human HuH7 cells assessed as effect on GSTA1 expression at 0.5 uM after 24 hrs by qRT-PCR analysis. Type of data set: cell-based. The method, boiled down:
as §3

In data set [14] the target is T1, Aryl hydrocarbon receptor. The data set is described as follows: Agonist activity at AhR in human A549 cells assessed as increase in CYP1B1 expression at 0.5 uM after 24 hrs by RT-qPCR analysis. Type of data set: ADME, cell-based. The note with it: a549, 24 h. The procedure, abridged:
as §2

Data set [15] addresses T1, Aryl hydrocarbon receptor. The data set is described as follows: Agonist activity at AhR in human A549 cells assessed as increase in UGT1A expression at 0.5 uM after 24 hrs by RT-qPCR analysis. Type of data set: ADME, cell-based. The note with it: a549, 24 h. The procedure, abridged: as §2
For data set [16], the system named is Huh-7. The data set is described as follows: Effect on AhR expression in human HuH7 cells at 0.5 uM after 24 hrs by qRT-PCR analysis. Type of data set: ADME, cell-based. The note with it: huh-7, 24 h. The method, boiled down:
as §3

Data set [17] deals with T4, CYP1B1 (via AhR). In words: Agonist activity at AhR in human HuH7 cells assessed as increase in CYP1B1 expression at 0.5 uM after 24 hrs by microarray analysis relative to control. To be noted: read-out: FC. Type of data set: ADME, cell-based. The method, boiled down: as §4
The subject of data set [18] is A549. In words: Effect on AhR expression in human A549 cells at 0.5 uM after 24 hrs by qRT-PCR analysis. In kind it is ADME, cell-based. The note with it: a549, 24 h. The procedure, abridged: as §2
In data set [19] the target is T1, Aryl hydrocarbon receptor. The data set is described as follows: Agonist activity at AhR in human HuH7 cells assessed as increase in UGT1A expression at 0.5 uM after 24 hrs by RT-qPCR analysis. Type of data set: ADME, cell-based. The procedure, abridged: as §3
Data set [20] has as its target T1, Aryl hydrocarbon receptor. In words: Agonist activity at AhR in human A549 cells assessed as increase in CYP1A1 expression at 0.5 uM after 24 hrs by RT-qPCR analysis. Type of data set: ADME, cell-based. To be noted: a549, 24 h. The method, boiled down: as §2
For data set [21], the target named is T1, Aryl hydrocarbon receptor. In words: Agonist activity at AhR in human HuH7 cells assessed as effect on ALDH3A1 expression at 0.5 uM after 24 hrs by q-RT-PCR analysis. In kind it is cell-based. The procedure, abridged: as §3
In data set [22] the test system is A549. In words: Effect on XAP2 expression in human A549 cells at 0.5 uM after 24 hrs by qRT-PCR analysis. In kind it is ADME, cell-based. The note with it: a549, 24 h. The procedure, abridged:
as §2

In data set [23] the target is T2, CYP1A1 (via AhR). In words: Agonist activity at AhR in human HuH7 cells assessed as increase in CYP1A1 expression at 0.5 uM after 24 hrs by microarray analysis relative to control. Type of data set: ADME, cell-based. The note with it: read-out: FC. The method, boiled down: as §4

Regarding `O=C1Nc2ccccc2/C1=C/c1nc2ccccc2c(=O)[nH]1`, the Activity result is “Dose-dependent effect” in data set [1]; “Active” in [2]; “Active” in data set [3]; “Active” in data set [5]; “Not Active” in [6]; “Active” in [10]. Further, the EC50 – broadly, the concentration needed to bring the measured effect to its halfway point – in the data set on Huh-7 [4] turned out to be 31.3 µM. Moreover, the fold induction at 24 h, 10 µM is 10.5 at CYP1A1 (via AhR) [7], at most 17 in [8] and 8.6 at CYP1B1 (via AhR) [9]. For the same compound, the “fold change (FC)” value in data set [11] was 0.65.

On to `O=C1Nc2ccccc2/C1=C\c1nnc2ccccc2c1Cl`, for which the Activity entry in [1] is “Dose-dependent effect”; with Huh-7 [12], “Not Active”; in data set [13] it was “Not Active”; in data set [14], “Active”; in data set [15] it was “Active”; in the data set with Huh-7 [16] it was “Not Active”. The Activity result with A549 [18] is reported as “Not Active”; in data set [19], “Active”; in data set [20], “Active”; in data set [21], “Active”; with A549 [22], “Not Active”. Moreover, the EC50 in the data set with Huh-7 [4] is 9.6 µM. For the same compound, the values for the fold induction at 24 h, 0.5 µM on CYP1B1 (via AhR) [17] and at CYP1A1 (via AhR) [23] were 1.35 and 3.28, respectively.
